Measurements published in ChEMBL document CHEMBL3286129, “Optimization of peptidomimetic boronates bearing a P3 bicyclic scaffold as proteasome inhibitors” (Eur J Med Chem, 2014).

Legend:
Assay type in all cases: functional
[1] = tested on: SF-268; assay: Growth inhibition of human SF268 cells
[2] = Growth inhibition of human SF539 cells
[3] = Growth inhibition of human SF295 cells; settings: SF-295
[4] = tested on: SW-620; assay: Growth inhibition of human SW620 cells
[5] = Cytotoxicity against human CNSC cells assessed as cell growth at 10 uM relative to control; settings: read-out: Activity
Outline: (§1)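 Single-concentration screen against a panel of human cancer cell lines. Each value is the mean percent growth across the cell lines of that tumour subpanel.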

[6] = tested on: NCI-H322M; assay: Growth inhibition of human NCI-H322M cells
[7] = tested on: DU-145; assay: Growth inhibition of human DU145 cells
[8] = Cytotoxicity against human ovarian cancer cells assessed as cell growth at 10 uM relative to control; settings: Cancer cell lines, read-out: Activity; outline: as §1
[9] = tested on: SR; assay: Growth inhibition of human SR cells
[10] = tested on: IGROV-1; assay: Growth inhibition of human IGROV1 cells
[11] = Growth inhibition of human MOLT4 cells
[12] = tested on: COLO 205; assay: Growth inhibition of human COLO205 cells
[13] = Cytotoxicity against human renal cancer cells assessed as cell growth at 10 uM relative to control; settings: Cancer cell lines, read-out: Activity; outline: as §1
[14] = tested on: NCI-H226; assay: Growth inhibition of human NCI-H226 cells
[15] = Growth inhibition of human OVCAR4 cells
[16] = tested on: 786-0; assay: Growth inhibition of human 786-0 cells
[17] = Growth inhibition of human UACC257 cells; settings: UACC-257
[18] = Growth inhibition of human NCI-ADR-RES cells
[19] = tested on: SK-MEL-28; assay: Growth inhibition of human SK-MEL-28 cells
[20] = tested on: ACHN; assay: Growth inhibition of human ACHN cells
[21] = tested on: MDA-MB-231; assay: Growth inhibition of human MDA-MB-231 cells
[22] = tested on: CCRF-CEM; assay: Growth inhibition of human CCRF-CEM cells
[23] = Growth inhibition of human OVCAR8 cells
[24] = tested on: SN12C; assay: Growth inhibition of human SN12C cells
[25] = Growth inhibition of human UACC62 cells; settings: UACC-62
[26] = Growth inhibition of human RXF393 cells
[27] = tested on: HCT-116; assay: Growth inhibition of human HCT116 cells
[28] = Growth inhibition of human HOP92 cells
[29] = Growth inhibition of human OVCAR5 cells; settings: OVCAR-5
[30] = Growth inhibition of human HCC2998 cells; settings: HCC 2998
[31] = Cytotoxicity against human colon cancer cells assessed as cell growth at 10 uM relative to control; settings: Cancer cell lines, read-out: Activity; outline: as §1
[32] = Cytotoxicity against human prostate cancer cells assessed as cell growth at 10 uM relative to control; settings: Cancer cell lines, read-out: Activity; outline: as §1
[33] = tested on: K562; assay: Growth inhibition of human K562 cells
[34] = tested on: A549; assay: Growth inhibition of human A549/ATCC cells
[35] = Cytotoxicity against human leukemia cells assessed as cell growth at 10 uM relative to control; settings: read-out: Activity; outline: as §1
[36] = tested on: MDA-MB-435; assay: Growth inhibition of human MDA-MB-435 cells
[37] = tested on: PC-3; assay: Growth inhibition of human PC3 cells
[38] = tested on: MDA-MB-468; assay: Growth inhibition of human MDA-MB-468 cells
[39] = read-out: LC50 (the source's name)

**Q.** What does the source list for `CC(C)C[C@H](NC(=O)CCn1ccc2ccc(Br)cc2c1=O)B(O)O`?
**A.** GI50 [1]: 0.7 µM; LC50 [1]: > 100 µM; TGI [1]: 3.85 µM; GI50 ([2]; SF-539): 0.21 µM; TGI ([2]; SF-539): 0.6 µM; CC50 ([2]; SF-539, read-out: LC50 (the source's name)): > 100 µM; GI50 [3]: 0.58 µM; LC50 [3]: 75.5 µM; TGI [3]: 4.51 µM; GI50 [4]: 0.38 µM; LC50 [4]: > 100 µM; TGI [4]: > 100 µM; growth at 10 µM [5]: 6.51%; GI50 [6]: > 100 µM; TGI [6]: > 100 µM; CC50 [6, 39]: > 100 µM; GI50 [7]: 0.71 µM; TGI [7]: > 100 µM; CC50 [7, 39]: > 100 µM; growth at 10 µM [8]: 38.8%; GI50 [9]: 0.26 µM; TGI [9]: 11.6 µM; CC50 [9, 39]: > 100 µM; GI50 [10]: 5.1 µM; LC50 [10]: > 100 µM; TGI [10]: > 100 µM; GI50 ([11]; MOLT-4): 0.31 µM; TGI ([11]; MOLT-4): > 100 µM; CC50 ([11]; MOLT-4, read-out: LC50 (the source's name)): > 100 µM; GI50 [12]: 0.85 µM; TGI [12]: > 100 µM; CC50 [12, 39]: > 100 µM; growth at 10 µM [13]: -4%; GI50 [14]: 0.19 µM; TGI [14]: 0.42 µM; CC50 [14, 39]: 0.95 µM; GI50 ([15]; OVCAR-4): 2.06 µM; TGI ([15]; OVCAR-4): > 100 µM; CC50 ([15]; OVCAR-4, read-out: LC50 (the source's name)): > 100 µM; GI50 [16]: 0.82 µM; TGI [16]: > 100 µM; CC50 [16, 39]: > 100 µM; GI50 [17]: 0.73 µM; TGI [17]: 2.86 µM; GI50 [18]: 17.4 µM; LC50 [18]: > 100 µM; TGI [18]: > 100 µM; GI50 [19]: 0.52 µM; TGI [19]: 29.7 µM; CC50 [19, 39]: > 100 µM; GI50 [20]: 0.41 µM; TGI [20]: > 100 µM; CC50 [20, 39]: > 100 µM; GI50 [21]: 1.2 µM; TGI [21]: 12.2 µM; CC50 [21, 39]: > 100 µM; GI50 [22]: 0.43 µM; TGI [22]: > 100 µM; CC50 [22, 39]: > 100 µM; GI50 ([23]; OVCAR-8): 3.64 µM; TGI ([23]; OVCAR-8): > 100 µM; CC50 ([23]; OVCAR-8, read-out: LC50 (the source's name)): > 100 µM; GI50 [24]: 1.5 µM; TGI [24]: 11.5 µM; CC50 [24, 39]: > 100 µM; GI50 [25]: 0.46 µM; LC50 (concentration killing 50% of cells) [25]: 28.5 µM; TGI [25]: 2.44 µM; GI50 ([26]; RXF 393): 0.28 µM; TGI ([26]; RXF 393): 0.88 µM; CC50 ([26]; RXF 393, read-out: LC50 (the source's name)): 5.39 µM; GI50 [27]: 0.34 µM; LC50 [27]: > 100 µM; TGI [27]: 2.55 µM; GI50 ([28]; HOP-92): 1.34 µM; TGI ([28]; HOP-92): 5.61 µM; CC50 ([28]; HOP-92, read-out: LC50 (the source's name)): > 100 µM; GI50 [29]: 3.15 µM; LC50 [29]: > 100 µM; TGI [29]: 97.3 µM; GI50 [30]: 1.14 µM; LC50 [30]: 8.42 µM; TGI [30]: 3.09 µM; growth at 10 µM [31]: 4.45%; growth at 10 µM [32]: 34.5%; GI50 [33]: 1.08 µM; TGI [33]: > 100 µM; CC50 [33, 39]: > 100 µM; GI50 [34]: 2.39 µM; TGI [34]: > 100 µM; CC50 [34, 39]: > 100 µM; growth at 10 µM [35]: 0.02%; GI50 [36]: 0.18 µM; TGI [36]: 0.37 µM; CC50 [36, 39]: 0.78 µM; GI50 [37]: 4.19 µM; TGI [37]: > 100 µM; CC50 [37, 39]: > 100 µM; GI50 [38]: 0.26 µM; TGI [38]: 0.74 µM; CC50 [38, 39]: > 100 µM
